Tests used:
Human alphaherpesvirus 1 [1] = test: Antiviral activity against HSV1 KOS in human HEL cells assessed as protection against virus-induced cytopathicity; type: functional, organism-based; details: Human alphaherpesvirus 1, KOS
[2] = Cytotoxicity against MDCK cells assessed as drug level causing microscopically detectable alteration of normal cell morphology; type: cell-based, Canis lupus familiaris; details: dog
[3] = tested on: Mammalian orthoreovirus 1; test: Antiviral activity against Reovirus 1 in african green monkey Vero cells assessed as protection against virus-induced cytopathicity; type: functional, organism-based; details: Mammalian orthoreovirus 1, Vero
Method in brief: (§1)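 Confluent cell monolayers inoculated with 100 CCID₅₀ virus. After 1-2 h adsorption, residual virus removed and cultures incubated with varying compound concentrations. Cytopathicity scored once it reached completion in untreated infected controls. EC₅₀ = dose reducing virus-induced cytopathogenicity by 50%.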

[4] = Antiproliferative activity against human Molt4/C8 cells after 3 days; type: cell-based; details: MOLT-4, 72 h
Method in brief: (§2)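 Cells seeded at 5 × 10⁴ to 7.5 × 10⁴ cells/200 µL with or without serial compound dilutions; incubated at 37 °C for 2 days (L1210) or 3 days (Molt4/C8, CEM). Cell numbers counted with a Coulter counter. CC₅₀ = concentration reducing proliferation by 50% versus untreated controls, read from plots of cell number (% of control) against concentration. Means of at least two independent experiments.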

[5] = tested on: Human immunodeficiency virus 2; test: Antiviral activity against HIV2 ROD in human CEM cells assessed as protection against virus-induced cytopathicity after 4 days; type: functional, organism-based; details: Human immunodeficiency virus 2, ROD, CCRF-CEM, 96 h
Method in brief: (§3)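 CEM cells (~3 × 10⁵ cells/mL) infected with ~100 CCID₅₀ per mL of HIV-1 (IIIB) or HIV-2 (ROD), then seeded into wells containing compound dilutions. After 4 days at 37 °C, syncytium (giant cell) formation was examined microscopically. EC₅₀ = concentration protecting CEM cells from HIV cytopathicity by 50%.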

Influenza B virus [6] = test: Antiviral activity against influenza B virus in MDCK cells assessed as reduction of virus-induced cytopathicity by visual cytopathic effect scoring method; type: functional, organism-based
Feline coronavirus = test: Antiviral activity against Feline coronavirus in feline […] cells assessed as inhibition of virus-induced cytopathicity; type: functional, organism-based; details: Alphacoronavirus 1
[7] = biological target: Human immunodeficiency virus type 1 reverse transcriptase (Human immunodeficiency virus 1, UniProt Q72547); test: Inhibition of HIV1 reverse transcriptase p66/p51; details: read-out: IC50
[8] = biological target: Human immunodeficiency virus type 1 reverse transcriptase (Human immunodeficiency virus 1, UniProt Q72547, Y181I); test: Inhibition of HIV1 reverse transcriptase p66/p51 Y181I mutant; details: read-out: IC50
Method in brief: (§4)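 Substrate was 0.5 µg poly(rA)/oligo(dT) 10:1 (0.3 µM 3′-OH ends) with 10 µM [³H]dTTP, at 37 °C. Acid-precipitable radioactivity was counted on GF/C filters after TCA washes.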

Punta Toro virus = test: Antiviral activity against Punta Toro virus in african green monkey Vero cells assessed as protection against virus-induced cytopathicity; type: functional, organism-based; method in brief: as §1
Influenza A virus H3N2 [9] = test: Antiviral activity against influenza H3N2 virus in MDCK cells assessed as reduction of virus-induced cytopathicity by visual cytopathic effect scoring method; type: functional, organism-based
Vaccinia virus = test: Antiviral activity against Vaccinia virus Lederle in human HEL cells assessed as protection against virus-induced cytopathicity; type: functional, organism-based; details: Orthopoxvirus vaccinia
Influenza A virus H3N2 [10] = test: Antiviral activity against influenza H3N2 virus in MDCK cells assessed as reduction of virus-induced cytopathicity by MTS method; type: functional, organism-based
L1210 = test: Antiproliferative activity against mouse L1210 cells after 2 days; type: cell-based; details: L1210, 48 h; method in brief: as §2
[11] = Cytotoxicity against human HEL cells assessed as drug level causing microscopically detectable alteration of normal cell morphology after 3 days; type: cell-based
[12] = Cytotoxicity against human HeLa cells assessed as drug level causing microscopically detectable alteration of normal cell morphology after 3 days; type: cell-based
Method in brief: (§5)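 Serial compound dilutions added to confluent HeLa or Vero monolayers. MCC = minimum concentration causing microscopically detectable alteration of cell morphology after 3 days of incubation.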

[13] = Cytotoxicity against african green monkey Vero cells assessed as drug level causing microscopically detectable alteration of normal cell morphology after 3 days; type: cell-based; details: chlorocebus sabaeus; method in brief: as §5
Human respirovirus 3 = test: Antiviral activity against Parainfluenza virus type 3 in african green monkey Vero cells assessed as protection against virus-induced cytopathicity; type: functional, organism-based; details: Human respirovirus 3, Vero; method in brief: as §1
Human alphaherpesvirus 2 = test: Antiviral activity against HSV2 G in human HEL cells assessed as protection against virus-induced cytopathicity; type: functional, organism-based; details: Human alphaherpesvirus 2, strain G; method in brief: as §1
Influenza A virus [14] = test: Antiviral activity against influenza H1N1 virus in MDCK cells assessed as reduction of virus-induced cytopathicity by visual cytopathic effect scoring method; type: functional, organism-based
[15] = tested on: Vesicular stomatitis virus; test: Antiviral activity against VSV in human HeLa cells assessed as protection against virus-induced cytopathicity; type: functional, organism-based
[16] = tested on: Human immunodeficiency virus 1; test: Antiviral activity against HIV1 3B in human CEM cells assessed as protection against virus-induced cytopathicity after 4 days; type: functional, organism-based; details: Human immunodeficiency virus 1, 3B, CCRF-CEM, 96 h; method in brief: as §3
Influenza A virus [17] = test: Antiviral activity against influenza H1N1 virus in MDCK cells assessed as reduction of virus-induced cytopathicity by MTS method; type: functional, organism-based; details: Influenza A virus, H1N1, MDCK
Sindbis virus = test: Antiviral activity against Sindbis virus in african green monkey Vero cells assessed as protection against virus-induced cytopathicity; type: functional, organism-based; method in brief: as §1
Coxsackievirus B4 [18] = test: Antiviral activity against Coxsackievirus B4 in human HeLa cells assessed as protection against virus-induced cytopathicity; type: functional, organism-based; details: Enterovirus B; method in brief: as §1
[19] = biological target: Human immunodeficiency virus type 1 reverse transcriptase (Human immunodeficiency virus 1, UniProt Q72547, K103N); test: Inhibition of HIV1 reverse transcriptase p66/p51 K103N mutant; details: read-out: IC50; method in brief: as §4
[20] = biological target: Human immunodeficiency virus type 1 reverse transcriptase (Human immunodeficiency virus 1, UniProt Q72547, L100I); test: Inhibition of HIV1 reverse transcriptase p66/p51 L100I mutant; details: read-out: IC50; method in brief: as §4
Felid alphaherpesvirus 1 = test: Antiviral activity against Feline herpesvirus in feline […] cells assessed as inhibition of virus-induced cytopathicity; type: functional, organism-based
[21] = tested on: Vesicular stomatitis virus; test: Antiviral activity against VSV in human HEL cells assessed as protection against virus-induced cytopathicity; type: functional, organism-based
[22] = Cytotoxicity against feline CRFK cells by MTS assay; type: cell-based, Felis catus; details: cat
[23] = tested on: Respiratory syncytial virus; test: Antiviral activity against RSV Long in human HeLa cells assessed as protection against virus-induced cytopathicity; type: functional, organism-based; method in brief: as §1
Influenza B virus [24] = test: Antiviral activity against influenza B virus in MDCK cells assessed as reduction of virus-induced cytopathicity by MTS method; type: functional, organism-based
Coxsackievirus B4 [25] = test: Antiviral activity against Coxsackievirus B4 in african green monkey Vero cells assessed as protection against virus-induced cytopathicity; type: functional, organism-based; details: Enterovirus B; method in brief: as §1
CCRF-CEM = test: Antiproliferative activity against human CEM cells after 3 days; type: cell-based; details: 72 h; method in brief: as §2
[26] = Cytotoxicity against MDCK cells by MTS assay; type: cell-based, Canis lupus familiaris; details: dog
Human alphaherpesvirus 1 [27] = test: Antiviral activity against thymidine kinase deficient and acyclovir resistant HSV1 KOS in human HEL cells assessed as protection against virus-induced cytopathicity; type: functional, organism-based; details: Human alphaherpesvirus 1, KOS

`Cc1cc(C)cc(S(=O)(=O)c2c(C(=O)NC(C)C(N)=O)[nH]c3ccc([N+](=O)[O-])cc23)c1` (configuration not stated) gave an EC50 (Human alphaherpesvirus 1 [1]) greater than 20 µM, an MCC [2] of 100 µM and an EC50 [3] greater than 100 µM. It also gave an IC50 [4] of 44 µM, an EC50 [5] greater than 10 µM and an EC50 (Influenza B virus [6]) greater than 20 µM. It also gave an EC50 (Feline coronavirus) greater than 20 µM, an IC50 [7] of 0.022 µM and an IC50 [8] of 4.21 µM. The EC50 (Punta Toro virus) was greater than 100 µM, the EC50 (Influenza A virus H3N2 [9]) was greater than 20 µM and the EC50 (Vaccinia virus) was greater than 20 µM. It also gave an EC50 (Influenza A virus H3N2 [10]) greater than 20 µM, an IC50 (L1210) of 96 µM and an MCC at 72 h [11] of 100 µM. It also gave an MCC at 72 h [12] greater than 100 µM, an MCC at 72 h [13] greater than 100 µM and an EC50 (Human respirovirus 3) greater than 100 µM. It also gave an EC50 (Human alphaherpesvirus 2) greater than 20 µM, an EC50 (Influenza A virus [14]) greater than 20 µM and an EC50 [15] greater than 100 µM. It also gave an EC50 [16] of 0.0038 µM, an EC50 (Influenza A virus [17]) greater than 20 µM and an EC50 (Sindbis virus) greater than 100 µM. The EC50 (Coxsackievirus B4 [18]) was no less than 20 µM, the IC50 [19] was 0.362 µM and the IC50 [20] was 0.209 µM. For the same molecule, the EC50 (Felid alphaherpesvirus 1) was greater than 20 µM, the EC50 [21] was greater than 20 µM and the CC50 [22] was 82.1 µM. For the same molecule, the EC50 [23] was greater than 100 µM, the EC50 (Influenza B virus [24]) was greater than 20 µM and the EC50 (Coxsackievirus B4 [25]) was greater than 100 µM. For the same molecule, the IC50 (CCRF-CEM) was 66 µM, the CC50 [26] was 95.9 µM and the EC50 (Human alphaherpesvirus 1 [27]) was greater than 20 µM.

`Cc1cc(C)cc(S(=O)(=O)c2c(C(=O)NC(C)C(N)=O)[nH]c3ccc(Br)cc23)c1` (configuration not stated) gave an EC50 (Human alphaherpesvirus 1 [1]) greater than 4 µM, an MCC [2] of 4 µM and an EC50 [3] greater than 4 µM. The IC50 [4] was 8.7 µM, the EC50 [5] was greater than 10 µM and the EC50 (Influenza B virus [6]) was greater than 800 µM. The EC50 (Feline coronavirus) was greater than 4 µM, the IC50 [7] was 0.016 µM and the IC50 [8] was 1.81 µM. It also gave an EC50 (Punta Toro virus) greater than 4 µM, an EC50 (Influenza A virus H3N2 [9]) greater than 800 µM and an EC50 (Vaccinia virus) greater than 4 µM. The EC50 (Influenza A virus H3N2 [10]) was greater than 800 µM, the IC50 (L1210) was 10 µM and the MCC at 72 h [11] was 20 µM. For the same molecule, the MCC at 72 h [12] was 20 µM, the MCC at 72 h [13] was 20 µM and the EC50 (Human respirovirus 3) was greater than 4 µM. The EC50 (Human alphaherpesvirus 2) was greater than 4 µM, the EC50 (Influenza A virus [14]) was greater than 800 µM and the EC50 [15] was greater than 4 µM. For the same molecule, the EC50 [16] was 0.0019 µM, the EC50 (Influenza A virus [17]) was greater than 800 µM and the EC50 (Sindbis virus) was greater than 4 µM. For the same molecule, the EC50 (Coxsackievirus B4 [18]) was 2 µM, the IC50 [19] was 0.509 µM and the IC50 [20] was 0.041 µM. It also gave an EC50 (Felid alphaherpesvirus 1) greater than 4 µM, an EC50 [21] greater than 4 µM and a CC50 [22] of 9.2 µM. The EC50 [23] was 4 µM, the EC50 (Influenza B virus [24]) was greater than 800 µM and the EC50 (Coxsackievirus B4 [25]) was greater than 4 µM. It also gave an IC50 (CCRF-CEM) of 10 µM, a CC50 [26] of 1.7 µM and an EC50 (Human alphaherpesvirus 1 [27]) greater than 4 µM.

— ChEMBL document CHEMBL1153955, “Indolylarylsulfones bearing natural and unnatural amino acids. Discovery of potent inhibitors of HIV-1 non-nucleoside wild type and resistant mutant strains reverse transcriptase and coxsackie B4 virus” (J Med Chem, 2009)
